# Data reported in ChEMBL document CHEMBL4602706, “Natural Product Evodiamine with Borate Trigger Unit: Discovery of Potent Antitumor Agents against Colon Cancer” (ACS Med Chem Lett, 2020).
# Calls of active or inactive are those of the source. The rule behind the calls is not given here.
# How the values were obtained:
# HCT-116 [1] = assay: Induction of apoptosis in human HCT116 cells assessed as apoptotic cells at 0.2 uM incubated for 48 hrs by AnnexinV-FITC/PI staining based flow cytometric analysis (reference value: 6.25 to 8.23%); type: functional
# Summary of the method: (§1)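 HCT116 cells exposed to 0.05, 0.2 or 0.4 μM for 48 h. Apoptotic cells quantified by flow cytometry, n = 3.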
# HCT-116 [2] = assay: Induction of cell cycle arrest in human HCT116 cells assessed as accumulation at G2 phase at 0.05 uM incubated for 24 hrs by propidium iodide staining based flow cytometry (reference value: 18.51 to 20.82%); type: functional
# [3] = molecular target: T1, DNA topoisomerase II (Homo sapiens) (UniProt P11388+Q02880); assay: Inhibition of Top2 (unknown origin) at 50 uM using supercoiled pBR322 plasmid DNA as substrate incubated for 30 mins by PI staining based agarose gel electrophoresis analysis; type: protein assay
# HCT-116 [4] = assay: Induction of cell cycle arrest in human HCT116 cells assessed as accumulation at S phase at 0.05 uM incubated for 24 hrs by propidium iodide staining based flow cytometry (reference value: 30.31 to 40.69%); type: functional
# [5] = Toxicity in nude mouse xenografted with human HCT116 cells assessed as change in body weight at 10 mg/kg, ip bid measured every two days for 21 days; type: organism-based, HCT-116; conditions: in vivo, 504 h
# Summary of the method: (§2)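 HCT116 xenograft in mice. Dosing 10 mg/kg intraperitoneally over 21 consecutive days; tumour growth inhibition and body weight followed. Mean ± SEM, Student's t test versus vehicle group.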
# HCT-116 [6] = assay: Induction of apoptosis in human HCT116 cells assessed as apoptotic cells at 0.05 uM incubated for 48 hrs by AnnexinV-FITC/PI staining based flow cytometric analysis (reference value: 6.25 to 8.23%); type: functional; summary of the method: as §1
# [7] = molecular target: T1, DNA topoisomerase II (Homo sapiens); assay: Inhibition of Top2 (unknown origin) using supercoiled pBR322 plasmid as substrate incubated for 30 mins by PI staining based agarose gel electrophoresis analysis; type: protein assay
# HCT-116 [8] = assay: Induction of cell cycle arrest in human HCT116 cells assessed as accumulation at G1 phase at 0.2 uM incubated for 24 hrs by propidium iodide staining based flow cytometry (reference value: 38.49 to 51.18%); type: functional
# [9] = Drug metabolism in human HCT116 cells assessed as 3-Fluoro-10-hydroxy-14-methyl-8,13,13b,14-tetrahydro-7H-indolo[2',3':3,4]pyrido[2,1-b]quinazolin-5-one release by measuring parent compound retention time incubated for 8 hrs by UPLC-QTOF/MS analysis; type: ADME, cell-based; conditions: hct-116, 8 h
# Summary of the method: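 Compounds incubated with HCT116 cells; culture media analysed by HPLC after 8, 48 and 72 h. Relative release rate taken from relative peak areas; parent and product identified by retention time.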
# HCT-116 [10] = assay: Antitumour activity against human HCT116 cells xenografted in nude mouse assessed as tumour growth inhibition at 10 mg/kg, ip bid measured every two days for 21 days by caliper method relative to control; type: functional; conditions: HCT-116, ip, read-out: TGI; summary of the method: as §2
# [11] = molecular target: T2, DNA topoisomerase 1 (Homo sapiens) (UniProt P11387); assay: Inhibition of Top1 (unknown origin) at 83.3 uM using supercoiled pBR322 plasmid DNA as substrate incubated for 15 mins by PI staining based agarose gel electrophoresis analysis
# T2 sequence (whole entry): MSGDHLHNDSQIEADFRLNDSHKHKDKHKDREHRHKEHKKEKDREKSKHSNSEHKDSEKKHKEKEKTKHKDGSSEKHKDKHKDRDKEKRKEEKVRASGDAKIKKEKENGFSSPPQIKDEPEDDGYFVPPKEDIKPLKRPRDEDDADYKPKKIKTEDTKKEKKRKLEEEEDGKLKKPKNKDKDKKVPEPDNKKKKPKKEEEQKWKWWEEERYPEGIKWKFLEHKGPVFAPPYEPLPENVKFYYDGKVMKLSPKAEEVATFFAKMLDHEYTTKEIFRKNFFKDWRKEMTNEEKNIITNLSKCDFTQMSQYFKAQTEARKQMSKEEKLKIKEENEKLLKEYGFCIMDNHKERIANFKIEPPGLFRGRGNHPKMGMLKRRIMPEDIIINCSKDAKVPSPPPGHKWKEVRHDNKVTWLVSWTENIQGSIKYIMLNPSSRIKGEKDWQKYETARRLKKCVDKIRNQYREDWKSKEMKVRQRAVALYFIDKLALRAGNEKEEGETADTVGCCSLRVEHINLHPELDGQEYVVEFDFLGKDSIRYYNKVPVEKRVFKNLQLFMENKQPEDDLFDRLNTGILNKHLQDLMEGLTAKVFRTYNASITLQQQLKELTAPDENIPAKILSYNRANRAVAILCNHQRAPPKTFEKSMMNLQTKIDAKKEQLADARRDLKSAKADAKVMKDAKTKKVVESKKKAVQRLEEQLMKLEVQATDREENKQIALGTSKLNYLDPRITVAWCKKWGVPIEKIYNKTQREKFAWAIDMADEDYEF
# A549 = assay: Antiproliferative activity against human A549 cells incubated for 72 hrs by CCK8 assay; type: functional, cell-based; conditions: Homo sapiens, A549, 72 h; read-out: IC50
# Summary of the method: (§3)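 HCT116, MCF-7 and A549 human cancer cell lines; antiproliferative activity read out by CCK8 assay. Evodiamine derivatives and camptothecin served as positive controls.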
# HCT-116 [12] = assay: Induction of cell cycle arrest in human HCT116 cells assessed as accumulation at S phase at 0.2 uM incubated for 24 hrs by propidium iodide staining based flow cytometry (reference value: 30.31 to 40.69%); type: functional
# [13] = Metabolic stability in mouse liver microsomes assessed as half life at 1 uM preincubated with compound followed by NADPH addition measured upto 45 mins by LC-MS/MS analysis; type: ADME, Microsome
# Summary of the method: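 In vitro stability in liver microsomes; terminal half-life determined.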
# HCT-116 [14] = assay: Induction of cell cycle arrest in human HCT116 cells assessed as accumulation at S phase at 0.4 uM incubated for 24 hrs by propidium iodide staining based flow cytometry (reference value: 30.31 to 40.69%); type: functional
# [15] = Drug metabolism in human HCT116 cells assessed as 3-Fluoro-10-hydroxy-14-methyl-8,13,13b,14-tetrahydro-7H-indolo[2',3':3,4]pyrido[2,1-b]quinazolin-5-one release at 0.2 mM by UPLC-QTOF/MS analysis relative to control; type: ADME, cell-based; conditions: hct-116, 200 µM, TDE = time-dependent effect
# [16] = molecular target: T2, DNA topoisomerase 1 (Homo sapiens); assay: Inhibition of Top1 (unknown origin) at 125 uM using supercoiled pBR322 plasmid DNA as substrate incubated for 15 mins by PI staining based agarose gel electrophoresis analysis
# Summary of the method: (§4)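 Top1 inhibition tested at 500, 250 and 125 μM, and over 27.9 to 250 μM for selected compounds.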
# HCT-116 [17] = assay: Induction of cell cycle arrest in human HCT116 cells assessed as accumulation at G2 phase at 0.4 uM incubated for 24 hrs by propidium iodide staining based flow cytometry (reference value: 18.51 to 20.82%); type: functional
# HCT-116 [18] = assay: Induction of apoptosis in human HCT116 cells assessed as apoptotic cells at 0.4 uM incubated for 48 hrs by AnnexinV-FITC/PI staining based flow cytometric analysis (reference value: 6.25 to 8.23%); type: functional; summary of the method: as §1
# [19] = molecular target: T2, DNA topoisomerase 1 (Homo sapiens); assay: Inhibition of Top1 (unknown origin) at 500 uM using supercoiled pBR322 plasmid DNA as substrate incubated for 15 mins by PI staining based agarose gel electrophoresis analysis; summary of the method: as §4
# HCT-116 [20] = assay: Induction of cell cycle arrest in human HCT116 cells assessed as accumulation at G1 phase at 0.05 uM incubated for 24 hrs by propidium iodide staining based flow cytometry (reference value: 38.49 to 51.18%); type: functional
# HCT-116 [21] = assay: Induction of cell cycle arrest in human HCT116 cells assessed as accumulation at G1 phase at 0.4 uM incubated for 24 hrs by propidium iodide staining based flow cytometry (reference value: 38.49 to 51.18%); type: functional
# HCT-116 [22] = assay: Antiproliferative activity against human HCT116 cells incubated for 72 hrs by CCK8 assay; type: functional, cell-based; conditions: Homo sapiens, HCT-116, 72 h; read-out: IC50; summary of the method: as §3
# HCT-116 [23] = assay: Induction of apoptosis in human HCT116 cells incubated for 48 hrs by AnnexinV-FITC/PI staining based flow cytometric analysis; type: functional, cell-based
# MCF7 = assay: Antiproliferative activity against human MCF7 cells incubated for 72 hrs by CCK8 assay; type: functional, cell-based; conditions: Homo sapiens, MCF7, 72 h; read-out: IC50; summary of the method: as §3
# [24] = Drug metabolism in PBS buffer assessed as H2O2-mediated 3-Fluoro-10-hydroxy-14-methyl-8,13,13b,14-tetrahydro-7H-indolo[2',3':3,4]pyrido[2,1-b]quinazolin-5-one release rate at pH 7.4 incubated for 8 hrs in presence of 0.05 mM H2O2 by HPLC analysis; type: physicochemical; conditions: pH 7.4, 8 h
# Summary of the method: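 Release of the parent compound after treatment with H2O2 at varied concentrations, including 0.05 mM, in PBS pH 7.4. Analysed by HPLC.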
# HCT-116 [25] = assay: Induction of cell cycle arrest in human HCT116 cells assessed as accumulation at G2 phase at 0.2 uM incubated for 24 hrs by propidium iodide staining based flow cytometry (reference value: 18.51 to 20.82%); type: functional
# HCT-116 [26] = assay: Antitumour activity against human HCT116 cells xenografted in nude mouse assessed as tumour growth inhibition at 0.5 mg/kg, ip qd measured every two days for 21 days by caliper method relative to control; type: functional; conditions: HCT-116, ip, read-out: TGI
# [27] = Toxicity in nude mouse xenografted with human HCT116 cells assessed as change in body weight at 0.5 mg/kg, ip qd measured every two days for 21 days; type: organism-based, HCT-116; conditions: in vivo, 504 h
smiles,measurement,setting,value
CN1c2ccc(F)cc2C(=O)N2CCc3c([nH]c4ccc(OC(=O)OCc5ccc(B6OC(C)(C)C(C)(C)O6)cc5)cc34)C21 (centres undefined),Activity,HCT-116 [1],55.64%
same,Activity,HCT-116 [2],26.88%
same,inhibition,[3],Active
same,Activity,HCT-116 [4],38.8%
same,Activity,[5],Non-Toxic
same,Activity,HCT-116 [6],41.28 - 42.28%
same,inhibition,[7],Active
same,Activity,HCT-116 [8],8.82%
same,Retention_time,[9],11.4 min
same,inhibition in vivo at 10 mg/kg,HCT-116 [10],64.4%
same,inhibition,[11],Active
same,IC50,A549,37 nM
same,Activity,HCT-116 [12],45.69%
same,half-life at 1 µM,[13],8.36 min
same,Activity,HCT-116 [14],38.8%
same,Drug metabolism,[15],Tde
same,inhibition,[16],Active
same,Activity,HCT-116 [17],56.25%
same,Activity,HCT-116 [18],61.73%
same,inhibition,[19],Active
same,Activity,HCT-116 [20],34.32%
same,Activity,HCT-116 [21],4.95%
same,IC50,HCT-116 [22],16 nM
same,Activity,HCT-116 [23],Dose-dependent effect
same,IC50,MCF7,33 nM
same,Drug metabolism,[24],Dose-dependent effect
same,Activity,HCT-116 [25],45.49%
CC[C@@]1(O)C(=O)OCc2c1cc1n(c2=O)Cc2cc3c(CN(C)C)c(O)ccc3nc2-1 [TOPOTECAN],inhibition in vivo at 0.5 mg/kg,HCT-116 [26],68.8%
same,Activity,[27],Toxic
